Test results as given in ChEMBL document CHEMBL1926621, “New potent 5-HT(2A) receptor ligands containing an N'-cyanopicolinamidine nucleus: Synthesis and in vitro pharmacological evaluation” (Eur J Med Chem, 2012).

Target: T1, Adrenergic receptor alpha-2 (Rattus norvegicus, UniProt P22086+P19328+P22909)
T1 sequence (P22086 whole entry): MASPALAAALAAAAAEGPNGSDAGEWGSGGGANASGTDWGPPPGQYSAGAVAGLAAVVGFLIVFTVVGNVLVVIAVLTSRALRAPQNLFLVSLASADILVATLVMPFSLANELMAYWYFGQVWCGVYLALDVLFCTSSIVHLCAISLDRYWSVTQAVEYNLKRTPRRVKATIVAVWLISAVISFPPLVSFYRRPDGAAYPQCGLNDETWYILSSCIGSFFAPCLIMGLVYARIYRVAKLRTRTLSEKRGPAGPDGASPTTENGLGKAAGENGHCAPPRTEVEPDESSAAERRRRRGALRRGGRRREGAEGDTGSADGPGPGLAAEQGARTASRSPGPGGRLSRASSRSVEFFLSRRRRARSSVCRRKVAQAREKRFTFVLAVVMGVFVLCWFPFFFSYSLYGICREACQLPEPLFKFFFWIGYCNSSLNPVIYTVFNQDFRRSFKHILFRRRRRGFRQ
T1 sequence (P19328 whole entry): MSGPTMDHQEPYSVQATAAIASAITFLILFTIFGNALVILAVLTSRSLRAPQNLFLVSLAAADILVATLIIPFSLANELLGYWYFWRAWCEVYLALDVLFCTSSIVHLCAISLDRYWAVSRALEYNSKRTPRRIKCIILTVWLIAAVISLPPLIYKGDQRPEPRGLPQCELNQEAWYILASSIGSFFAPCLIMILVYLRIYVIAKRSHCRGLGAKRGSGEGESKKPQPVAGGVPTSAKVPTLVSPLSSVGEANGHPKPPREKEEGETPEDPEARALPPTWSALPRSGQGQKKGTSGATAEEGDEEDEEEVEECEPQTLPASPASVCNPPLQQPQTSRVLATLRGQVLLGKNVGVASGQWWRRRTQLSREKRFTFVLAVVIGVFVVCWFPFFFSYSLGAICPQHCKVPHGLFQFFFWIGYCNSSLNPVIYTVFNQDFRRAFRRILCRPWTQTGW
T1 sequence (P22909 whole entry): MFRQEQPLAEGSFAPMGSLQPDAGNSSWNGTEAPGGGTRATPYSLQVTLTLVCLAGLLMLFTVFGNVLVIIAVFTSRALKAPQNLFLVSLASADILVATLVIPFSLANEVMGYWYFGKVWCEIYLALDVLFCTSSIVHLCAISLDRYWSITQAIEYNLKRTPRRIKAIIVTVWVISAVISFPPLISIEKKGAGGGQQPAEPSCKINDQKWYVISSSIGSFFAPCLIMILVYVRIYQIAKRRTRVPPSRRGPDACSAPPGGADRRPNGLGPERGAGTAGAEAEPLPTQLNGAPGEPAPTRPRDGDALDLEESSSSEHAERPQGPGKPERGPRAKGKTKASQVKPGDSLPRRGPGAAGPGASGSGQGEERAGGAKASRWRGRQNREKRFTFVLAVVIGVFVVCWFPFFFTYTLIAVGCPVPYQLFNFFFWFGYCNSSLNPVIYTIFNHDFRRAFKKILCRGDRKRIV
Experiment: Displacement of [3H]yohimbine from rat brain cortex adrenergic alpha2 receptor after 30 mins by liquid scintillation counting
Summary of the method: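 Cortex homogenized in 5 mM Tris-HCl, 5 mM EDTA pH 7.3, spun three times at 50,000 g, resuspended in 50 mM Tris-HCl, 0.5 mM EDTA pH 7.5. [3H]yohimbine 1 nM final, 10 mg fresh tissue, 30 min at 25 °C. Phentolamine defined nonspecific binding. Ki by Cheng-Prusoff.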

Question: With `COc1ccccc1N1CCN(CCCN/C(=N\C#N)c2ccccn2)CC1` as the compound, how does the Ki read?
Answer: Its Ki is 245 nM.

Question: For `N#C/N=C(\NCCCN1CCN(c2ccccn2)CC1)c1ccccn1`, which Ki is on record?
Answer: The Ki was over 10000 nM.

Question: `CCOc1ccccc1N1CCN(CCCN/C(=N\C#N)c2ccccn2)CC1` was tested. Which Ki did it give?
Answer: Its Ki is 571 nM.

Question: How did the Ki turn out when `N#C/N=C(\NCCCN1CCN(c2cccc(C(F)(F)F)c2)CC1)c1ccccn1` was run?
Answer: Its Ki is over 10000 nM.

Question: With `Cc1cccc(N2CCN(CCCN/C(=N\C#N)c3ccccn3)CC2)c1C` as the compound, how does the Ki read?
Answer: Its Ki is 318 nM.
